Tests used:
[1] = species on record: Homo sapiens; assay: Selectivity ratio of Kd for binding affinity to human wild-type partial length PI3Kalpha (R108 to N1068 residues) expressed in mammalian expression system to Kd for binding affinity to wild-type human partial length mTOR (L1382 to W2549 residues) expressed in mammalian expression system
In short: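 Ratio of Kd values from the DNA-tagged kinase competition binding assay (qPCR read-out, 11-point 3-fold dilution from 30 μM, Hill fit with slope −1, duplicates): PI3Kα Kd divided by mTOR Kd.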

[2] = biological target: mTORC2 (Homo sapiens, UniProt P42345); assay: Inhibition of mTORC2 in human A2058 cells assessed as reduction in PKB phosphorylation at S473 residues incubated for 1 hr by Western blot analysis; format: cell-based
In short: (§1)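 In-cell Western assay. A2058 cells (2 × 10^4/well) grown 24 h at 37 °C, 5% CO2, then exposed 1 h to inhibitor or DMSO. Cells fixed in 4% PFA, blocked, and stained for the phospho-protein with α-tubulin as internal standard; infrared fluorescence read-out. Signals normalized to tubulin and to DMSO controls to derive IC50.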

[3] = biological target: mTORC1 (Homo sapiens, UniProt P42345); assay: Inhibition of mTORC1 in human A2058 cells assessed as reduction in ribosomal protein S6 phosphorylation at Ser235/236 residues incubated for 1 hr by Western blot analysis; format: cell-based; in short: as §1
[4] = species on record: Homo sapiens; assay: Selectivity ratio of Ki for inhibition of alexa fluor 647-labeled kinase tracer 314 binding to recombinant human full-length N-terminal His6-tagged p110alpha/p85alpha expressed in baculovirus expression system to Ki for inhibition of alexa fluor 647-labeled kinase tracer 314 binding to recombinant human N-terminal GST-fused mTOR (1360 to 2549 residues) expressed in baculovirus expression system
In short: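 Ratio of Ki values from the TR-FRET tracer 314 displacement assays. p110α: His6-tagged enzyme, biotin anti-His antibody and Eu-streptavidin (2 nM each), tracer at 20 nM, buffer 50 mM HEPES pH 7.5, 10 mM MgCl2, 1 mM EGTA, 0.01% Brij-35. mTOR: GST-mTOR 1360–2549, Eu-anti-GST, tracer 10 nM, HEPES/5 mM MgCl2/EGTA/Pluronic buffer.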

[5] = biological target: Serine/threonine-protein kinase mTOR (Homo sapiens, UniProt P42345); assay: Inhibition of alexa fluor 647-labeled kinase tracer 314 binding to recombinant human N-terminal GST-fused mTOR (1360 to 2549 residues) expressed in baculovirus expression system by TR-FRET assay
In short: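 LanthaScreen TR-FRET tracer displacement. GST-fused truncated mTOR (aa 1360–2549) detected with Eu-anti-GST antibody (2 nM). […] Buffer: 50 mM HEPES, 5 mM MgCl2, 1 mM EGTA, 0.01% Pluronic F-127. Ki derived from displacement.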

[6] = biological target: PI3-kinase p110-alpha/p85-alpha (Homo sapiens, UniProt P42336); assay: Inhibition of alexa fluor 647-labeled kinase tracer 314 binding to recombinant human full-length N-terminal His6-tagged p110alpha/p85alpha expressed in baculovirus expression system by TR-FRET assay
PI3-kinase p110-alpha/p85-alpha, sequence (P27986 whole entry): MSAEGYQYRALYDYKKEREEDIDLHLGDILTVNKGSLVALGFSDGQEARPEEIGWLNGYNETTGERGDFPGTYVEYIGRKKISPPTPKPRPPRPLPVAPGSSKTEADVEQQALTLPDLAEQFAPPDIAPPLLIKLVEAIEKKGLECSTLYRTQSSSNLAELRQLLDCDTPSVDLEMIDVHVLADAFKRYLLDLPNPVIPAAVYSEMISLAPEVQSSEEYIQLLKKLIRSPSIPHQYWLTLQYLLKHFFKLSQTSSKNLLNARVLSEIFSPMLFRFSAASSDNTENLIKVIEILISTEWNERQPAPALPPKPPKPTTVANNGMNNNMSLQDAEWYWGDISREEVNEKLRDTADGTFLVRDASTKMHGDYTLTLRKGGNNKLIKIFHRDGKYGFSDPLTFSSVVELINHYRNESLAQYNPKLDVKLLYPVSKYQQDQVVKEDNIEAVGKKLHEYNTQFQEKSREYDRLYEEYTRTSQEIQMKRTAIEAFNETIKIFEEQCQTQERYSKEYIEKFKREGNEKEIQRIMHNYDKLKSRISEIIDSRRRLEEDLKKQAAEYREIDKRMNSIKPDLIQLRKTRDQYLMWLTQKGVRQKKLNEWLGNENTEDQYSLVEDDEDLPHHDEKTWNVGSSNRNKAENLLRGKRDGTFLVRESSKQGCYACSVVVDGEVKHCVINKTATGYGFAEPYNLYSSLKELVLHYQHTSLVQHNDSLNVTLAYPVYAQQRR
PI3-kinase p110-alpha/p85-alpha, sequence (P42336 whole entry): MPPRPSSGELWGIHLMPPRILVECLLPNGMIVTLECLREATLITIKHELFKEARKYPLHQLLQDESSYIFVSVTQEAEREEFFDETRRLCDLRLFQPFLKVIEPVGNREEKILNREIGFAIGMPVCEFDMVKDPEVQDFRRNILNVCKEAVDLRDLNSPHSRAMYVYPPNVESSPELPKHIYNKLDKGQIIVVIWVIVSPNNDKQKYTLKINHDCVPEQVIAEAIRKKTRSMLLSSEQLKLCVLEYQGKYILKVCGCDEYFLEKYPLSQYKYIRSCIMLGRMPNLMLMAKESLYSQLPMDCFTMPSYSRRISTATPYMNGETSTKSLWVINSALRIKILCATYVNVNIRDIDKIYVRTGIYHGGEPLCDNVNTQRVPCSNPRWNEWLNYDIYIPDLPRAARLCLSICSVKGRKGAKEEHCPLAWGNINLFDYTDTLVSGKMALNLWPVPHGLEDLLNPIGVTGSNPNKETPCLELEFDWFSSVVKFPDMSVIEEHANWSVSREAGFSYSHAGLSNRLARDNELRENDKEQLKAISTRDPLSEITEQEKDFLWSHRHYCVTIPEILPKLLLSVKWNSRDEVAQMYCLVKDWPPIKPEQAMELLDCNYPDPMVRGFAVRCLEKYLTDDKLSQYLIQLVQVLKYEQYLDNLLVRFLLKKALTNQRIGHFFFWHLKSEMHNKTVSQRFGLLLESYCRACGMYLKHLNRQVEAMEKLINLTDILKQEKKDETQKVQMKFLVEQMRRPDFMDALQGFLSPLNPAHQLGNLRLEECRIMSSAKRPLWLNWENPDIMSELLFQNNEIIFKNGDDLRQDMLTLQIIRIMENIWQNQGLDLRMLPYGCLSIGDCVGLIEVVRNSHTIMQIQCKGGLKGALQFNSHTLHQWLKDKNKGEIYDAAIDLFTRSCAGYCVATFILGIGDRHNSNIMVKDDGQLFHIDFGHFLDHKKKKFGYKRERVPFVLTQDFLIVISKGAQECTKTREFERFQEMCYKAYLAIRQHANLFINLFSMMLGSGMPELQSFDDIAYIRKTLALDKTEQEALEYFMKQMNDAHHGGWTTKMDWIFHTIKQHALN

[7] = biological target: T1, Cytochrome P450 1A1 (Homo sapiens, UniProt P04798); assay: Drug level treated with 5-((R)-4-((R)-3-Methylmorpholino)-5a,6,8,9-tetrahydro-5H-pyrimido[5',4':4,5]pyrrolo[2,1-c][1,4]oxazin-2-yl)pyrimidin-2-amine assessed as recombinant human CYP1A1-mediated compound formation incubated for 60 mins by LC/MS analysis; format: ADME; conditions: recombinant enzyme, 1 h
T1 sequence (P04798 whole entry): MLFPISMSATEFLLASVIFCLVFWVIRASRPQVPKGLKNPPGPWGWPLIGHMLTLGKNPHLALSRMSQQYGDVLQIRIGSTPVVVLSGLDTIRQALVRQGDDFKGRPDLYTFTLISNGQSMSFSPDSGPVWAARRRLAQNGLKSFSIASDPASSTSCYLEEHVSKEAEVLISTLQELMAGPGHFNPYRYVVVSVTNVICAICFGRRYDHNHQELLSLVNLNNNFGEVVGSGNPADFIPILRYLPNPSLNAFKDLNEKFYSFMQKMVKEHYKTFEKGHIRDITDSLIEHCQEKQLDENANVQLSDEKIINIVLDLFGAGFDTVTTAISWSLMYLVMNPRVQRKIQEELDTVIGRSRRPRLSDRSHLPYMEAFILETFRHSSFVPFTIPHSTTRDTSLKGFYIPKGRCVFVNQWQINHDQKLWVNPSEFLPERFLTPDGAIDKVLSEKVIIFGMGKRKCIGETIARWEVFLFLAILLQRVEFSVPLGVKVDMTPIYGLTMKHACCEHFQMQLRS
In short: (§2)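 Human recombinant CYP1A1 or CYP1A2 Supersomes (25 pmol/mL) incubated with compound at 1 μM (0.25% DMSO) plus NADP+-regenerating cofactors at 37 °C for 60 min. Reaction stopped with ACN containing internal standard. Parent and metabolites expressed as percentage of total peak areas.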

[8] = biological target: T2, Cytochrome P450 1A2 (Homo sapiens, UniProt P05177); assay: Drug level treated with 5-((R)-4-((R)-3-Methylmorpholino)-5a,6,8,9-tetrahydro-5H-pyrimido[5',4':4,5]pyrrolo[2,1-c][1,4]oxazin-2-yl)pyrimidin-2-amine assessed as recombinant human CYP1A2-mediated compound formation incubated for 60 mins by LC/MS analysis; format: ADME; conditions: recombinant enzyme, 1 h; in short: as §2
T2 sequence (P05177 whole entry): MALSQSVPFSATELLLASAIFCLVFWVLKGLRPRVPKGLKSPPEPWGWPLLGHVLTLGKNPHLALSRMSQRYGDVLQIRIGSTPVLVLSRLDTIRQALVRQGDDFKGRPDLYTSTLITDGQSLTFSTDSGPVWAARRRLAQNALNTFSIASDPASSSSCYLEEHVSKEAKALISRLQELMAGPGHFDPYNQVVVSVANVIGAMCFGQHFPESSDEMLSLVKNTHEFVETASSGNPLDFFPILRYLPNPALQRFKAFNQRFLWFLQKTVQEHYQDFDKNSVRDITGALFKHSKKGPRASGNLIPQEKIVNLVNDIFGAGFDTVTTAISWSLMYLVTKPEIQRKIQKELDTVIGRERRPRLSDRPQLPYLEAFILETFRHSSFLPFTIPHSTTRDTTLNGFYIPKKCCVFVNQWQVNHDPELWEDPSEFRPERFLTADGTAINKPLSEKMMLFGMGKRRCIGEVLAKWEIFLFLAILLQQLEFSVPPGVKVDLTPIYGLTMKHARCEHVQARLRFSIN

Work on `Nc1cc(C(F)F)c(-c2nc(N3C4CCC3COC4)nc(N3C4CCC3COC4)n2)cn1` yielded a Selectivity ratio [1] greater than 3700, an IC50 [2] of 0.19 µM and an IC50 [3] of 0.0852 µM. For the same molecule, the Ratio Ki [4] was 389.
With `CC1(C)COCCN1c1nc(-c2ccc(N)nc2)nc2c1C[C@H]1COCCN21` the IC50 [2] was 1.33 µM, the Ki [5] was 0.121 µM and the IC50 [3] was 0.991 µM. It also gave a Ki [6] of 7.19 µM and a Ratio Ki [4] of 59.
`Nc1cc(C(F)(F)F)c(-c2nc(N3CCCCC3)c3c(n2)N2CCOC[C@@H]2C3)cn1` showed an IC50 [2] of 21.9 µM, an IC50 [3] of 43.3 µM and a Ki [6] of 2.83 µM.
`C[C@H]1COCCN1c1nc(-c2ccc(N)nc2)nc2c1C[C@H]1COCCN21` gave an IC50 [2] of 0.416 µM, a Ki [5] of 0.104 µM and an IC50 [3] of 0.432 µM. The Ki [6] was 0.098 µM and the Ratio Ki [4] was 0.9.
For `CC(C=O)N(CCO)c1nc(-c2cnc(N)nc2)nc2c1C[C@@H]1COC=CN21` (stereo not given in full), the Drug metabolism [7] was “Metabolite_Detected”.
Molecule `Nc1ccc(-c2nc(N3CCOCC3)c3c(n2)N2CCOC[C@H]2C3)cn1` has an IC50 [2] of 0.116 to 0.118 µM, a Ki [5] of 0.024 µM and an IC50 [3] of 0.096 µM. For the same molecule, the Ki [6] was 0.432 µM and the Ratio Ki [4] was 18 to 18.3.
`Nc1ccc(-c2nc(N3CC4CCC(C3)O4)c3c(n2)N2CCOC[C@H]2C3)cn1` showed an IC50 [2] of 0.207 µM, a Ki [5] of 0.027 µM and an IC50 [3] of 0.16 µM. For the same molecule, the Ki [6] was 1.41 µM and the Ratio Ki [4] was 53.
Work on `Nc1ccc(-c2nc(N3CCOCC3)nc3c2C[C@@H]2COCCN32)cn1` yielded an IC50 [2] of 1.56 µM, a Ki [5] of 1.28 µM and an IC50 [3] of 1.86 µM. The Ki [6] was 0.541 µM and the Ratio Ki [4] was 0.4.
With `Nc1ccc(-c2nc(N3CCOCC3)c3c(n2)N2CCOC[C@@H]2C3)cn1` the IC50 [2] was 0.194 µM, the Ki [5] was 0.069 µM and the IC50 [3] was 0.164 µM. For the same molecule, the Ki [6] was 0.076 µM and the Ratio Ki [4] was 1.1.
Work on `C[C@H]1COCCN1c1nc(-c2ccc(N)nc2)nc2c1C[C@@H]1COCCN21` yielded an IC50 [2] of 0.194 µM, a Ki [5] of 0.0091 µM and an IC50 [3] of 0.149 µM. The Ki [6] was 0.386 µM and the Ratio Ki [4] was 43.
For `Nc1cc(C(F)(F)F)c(-c2nc(N3CCOCC3)c3c(n2)N2CCCC[C@@H]2C3)cn1`, the IC50 [2] was 0.321 µM, the IC50 [3] was 1.24 µM and the Ki [6] was 0.048 µM.
`CC1(C)COCCN1c1nc(-c2ccc(N)nc2)nc2c1C[C@@H]1COCCN21` was tested, and the IC50 [2] was 0.409 µM, the Ki [5] was 0.024 µM and the IC50 [3] was 0.136 µM. For the same molecule, the Ki [6] was 0.376 µM and the Ratio Ki [4] was 16.
`Cc1cc(N)ncc1-c1nc2c(c(N3CCOC[C@H]3C)n1)C[C@@H]1COCCN21` gave an IC50 [2] of 1.54 µM, a Ki [5] of 0.085 µM and an IC50 [3] of 0.826 µM. For the same molecule, the Ki [6] was 2.76 µM and the Ratio Ki [4] was 33.
With `Nc1ccc(-c2nc(N3CCOCC3)nc3c2C[C@H]2COCCN32)cn1` the IC50 [2] was 1.87 µM, the Ki [5] was 0.812 µM and the IC50 [3] was 1.79 µM. It also gave a Ki [6] of 0.867 µM and a Ratio Ki [4] of 1.1.
`Nc1ccc(-c2nc(N3C4CCC3COC4)c3c(n2)N2CCOC[C@@H]2C3)cn1` showed an IC50 [2] of 0.389 µM, a Ki [5] of 0.06 µM and an IC50 [3] of 0.354 µM. The Ki [6] was 3.23 µM and the Ratio Ki [4] was 54.
Work on `Nc1ccc(-c2nc(N3C4CCC3COC4)c3c(n2)N2CCOC[C@H]2C3)cn1` yielded an IC50 [2] of 0.152 µM, a Ki [5] of 0.031 µM and an IC50 [3] of 0.132 µM. It also gave a Ki [6] of 1.11 µM and a Ratio Ki [4] of 36.
`COC(OC)c1cc(N)ncc1-c1nc2c(c(N3CCOC[C@H]3C)n1)C[C@@H]1COCCN21` gave an IC50 [2] of 6.52 µM, a Ki [5] of 0.3 µM and an IC50 [3] of 2.42 µM. For the same molecule, the Ki [6] was 1.12 µM and the Ratio Ki [4] was 3.7.
With `Nc1cc(C(F)(F)F)c(-c2nc(N3CCOCC3)c3c(n2)N2CCOC[C@@H]2C3)cn1` the IC50 [2] was 0.353 µM, the IC50 [3] was 0.751 µM and the Ki [6] was 0.021 µM.
`COC(OC)c1nc(N)ncc1-c1nc2c(c(N3CCOC[C@H]3C)n1)C[C@@H]1COCCN21` was tested, and the IC50 [2] was 0.534 µM, the Ki [5] was 0.034 µM and the IC50 [3] was 0.377 µM. It also gave a Ki [6] of 0.066 µM and a Ratio Ki [4] of 2.
`COc1cc(N)ncc1-c1nc2c(c(N3CCOC[C@H]3C)n1)C[C@@H]1COCCN21` was tested, and the IC50 [2] was 3.76 µM, the Ki [5] was 0.208 µM and the IC50 [3] was 2.52 µM. It also gave a Ki [6] of 16 µM and a Ratio Ki [4] of 77.
`Cc1cc(-c2nc3c(c(N4CCOC[C@H]4C)n2)C[C@@H]2COCCN32)cnc1N` gave an IC50 [2] of 0.488 µM, a Ki [5] of 0.056 µM and an IC50 [3] of 0.289 µM. The Ki [6] was 9.63 µM and the Ratio Ki [4] was 172.
`Nc1cc(C(F)(F)F)c(-c2nc(N3CCOCC3)c3c(n2)N2CCOC[C@H]2C3)cn1` gave an IC50 [2] of 0.355 µM, an IC50 [3] of 0.524 µM and a Ki [6] of 0.056 µM.
Work on `Nc1ccc(-c2nc(N3CC4CCC(C3)O4)c3c(n2)N2CCOC[C@@H]2C3)cn1` yielded an IC50 [2] of 0.403 µM, a Ki [5] of 0.096 µM and an IC50 [3] of 0.245 µM. For the same molecule, the Ki [6] was 1.22 µM and the Ratio Ki [4] was 13.
For `CC(C=O)N(CCO)c1nc(-c2cnc(N)nc2)nc2c1C[C@@H]1COCCN21` (stereo not given in full), the Drug metabolism [8] was “Metabolite_Detected” and the Drug metabolism [7] was “Metabolite_Detected”.
For `Nc1cc(C(F)(F)F)c(-c2nc(N3CCCCC3)c3c(n2)N2CCOC[C@H]2C3)cn1`, the IC50 [2] was 2.08 µM, the IC50 [3] was 2.65 µM and the Ki [6] was 0.138 µM.
With `C[C@@H]1COCCN1c1nc(-c2ccc(N)nc2)nc2c1C[C@H]1COCCN21` the IC50 [2] was 0.363 µM, the Ki [5] was 0.031 µM and the IC50 [3] was 0.23 µM. It also gave a Ki [6] of 0.923 µM and a Ratio Ki [4] of 30.
`Nc1cc(C(F)(F)F)c(-c2nc(N3CCOCC3)c3c(n2)N2CCCC[C@H]2C3)cn1` showed an IC50 [2] of 0.407 µM, an IC50 [3] of 0.938 µM and a Ki [6] of 0.022 µM.

Reference: ChEMBL document CHEMBL4321805, “A Conformational Restriction Strategy for the Identification of a Highly Selective Pyrimido-pyrrolo-oxazine mTOR Inhibitor” (J Med Chem, 2019)
